Source: PubChem (several laboratories)
DAT uptake mod: changed hDAT dopamine uptake under cocaine IC80, either direction, primary screen, cocaine antagonist project, cell-based, LLC-PK1 hDAT, [14C]-dopamine uptake, MLSMR; B-score at 10 µM; actives 1.3% (n = 110,000); LLC-PK1 hDAT cells, [14C]-dopamine uptake with cocaine IC80; actives deviate in either direction;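 active means Z score or B-score, a plate-position-corrected score, falls beyond the plate's 99.7% confidence bounds, in either direction; inactive means both scores lie inside the 99.7% bounds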;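 further: scored against the spread of the other compound wells on the same plate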
PostGolgi yeast: phenotypic screen on post-Golgi transport, primary screen. post-Golgi transport phenotypic cell assay. inhibition, % at 10 µM. actives 0.9% (n = 98,000);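 further: yeast cells grown in 1536-well plates; yeast grown about 18 h at 30C before absorbance read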
PostGolgi ctrl: growth inhibition of yeast control strain, primary screen, counter-screen for post-Golgi transport modulator project; efflux-deficient yeast background strain, growth absorbance A615, 16 h; actives 5% (n = 98,000); AID 738, 2007; inhibition, % at 10 µM
tolC growth inh: growth inhibitors of E. coli tolC mutant, primary screen, strain BW25113 ΔtolC::kan, 384-well | actives 2.2% (n = 65,000) | growth inhibition, % at 10 µM (by protocol) | OD615;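 active means growth inhibition at or above a cutoff equal to the mean over every tested compound plus 3 SD, cut at about 60% in these data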;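 further: growth measured after 20 h incubation at 37 °C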
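Assay system: tolC-deleted E. coli BW25113. Medium: kanamycin-containing LB broth (50 µg/mL). Dosing: 10 µM final, single dose. Timing: bacterial growth with compound for 20 h at 37 °C. Detection: A615 absorbance measurement. Read-out basis: growth inhibition in percent.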
E coli WT exp: growth inhibitors of wild-type E. coli, primary screen, strain BW25113, expanded library, OD600 | growth inhibition, % at 100 µM | actives 0.15% (n = 98,000) | OD600 absorbance;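 active means growth inhibition above about 50% at one test dose, limit read from the data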;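 further: growth measured after 20 h incubation at 37 °C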
D1 allo mod: D1 CRE-luciferase signal change, two-sided – cell-based, HEK293 D1, dopamine EC30, D1 allosteric modulator project, primary screen. B-score at 10 µM. actives 5.9% (n = 58,000). D(1A) dopamine receptor (Homo sapiens), P21728. AID 641, 2007. dopamine EC30 potentiation; actives deviate in either direction;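 active means luminescence count or its row- and column-corrected plate score outside the 99.7% band of the plate's sample wells, on either side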
Target sequence (P21728 whole entry, looked up): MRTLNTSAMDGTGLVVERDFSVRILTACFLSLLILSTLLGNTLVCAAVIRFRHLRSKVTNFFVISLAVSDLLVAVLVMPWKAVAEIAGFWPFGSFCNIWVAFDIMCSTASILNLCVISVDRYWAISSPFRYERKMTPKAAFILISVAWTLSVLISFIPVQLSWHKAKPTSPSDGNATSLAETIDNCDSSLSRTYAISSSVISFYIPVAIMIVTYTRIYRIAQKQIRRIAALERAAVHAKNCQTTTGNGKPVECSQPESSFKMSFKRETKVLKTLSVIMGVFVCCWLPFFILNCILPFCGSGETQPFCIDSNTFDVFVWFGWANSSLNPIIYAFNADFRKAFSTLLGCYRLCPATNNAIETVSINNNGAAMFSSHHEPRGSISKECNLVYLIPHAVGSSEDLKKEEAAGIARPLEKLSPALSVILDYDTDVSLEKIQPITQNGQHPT
* = called active by the depositor; · = not tested or not shown. In the library only some 9.3% were active in any assay of this set; here they are far more common. Unless noted, no stated cut-off is given here; in the data, active means inhibition above about 30%; inactive means the rest.

SMILES | DAT uptake mod | PostGolgi yeast | PostGolgi ctrl | tolC growth inh | E coli WT exp | D1 allo mod
O=S(=O)(CC(CN1CCCC1)N1CCCC1)c1ccc2ccccc2c1 (configuration not stated) | 1.2 | · | · | -15 | · | -2.1
O=C(COc1ccccc1)NC(NC(=S)Nc1ccccc1O)C(Cl)(Cl)Cl (configuration not stated) | -3.7* | -2 | 2 | · | 21 | ·
COC(=O)c1c(NS(=O)(=O)Cc2ccccc2)sc2c1CCCC2 | -0.75 | -5 | 41* | · | -4 | ·
O=C(CCCSc1nc(-c2ccco2)cc(C(F)(F)F)n1)Nc1ccc2c(c1)OCO2 | -1 | -1 | 10 | 79* | -6 | 3.2
COC(C/C=C\[C@@H](O)COCc1ccccc1)OC | 0.00069 | · | · | · | · | ·
O=c1cc(N2CCCCC2)c(-c2ccccc2)nn1Cc1ccccc1Cl | 0.49 | -4 | 44* | · | -7 | ·
CCCCc1ccc(-c2nc(NC(=O)C3C4CCC(O4)C3C(=O)O)sc2C)cc1 (configuration not stated) | -0.32 | -6 | 29 | · | 6 | ·
Cc1cc2ccccc2c(=O)n1CC(=O)NCC(=O)N(C)C1CCCCC1 | 0.3 | -4 | -4 | · | 0 | ·
Cc1ccc(NC(=O)c2ccccc2)s1 | 0.24 | -2 | 4 | 55 | 77* | -5.2*
CC(C)OCCCNS(=O)(=O)c1ccc2ccccc2c1 | 1.5 | -4 | -1 | · | 11 | ·
O=C(CNS(=O)(=O)c1ccc(Br)s1)NCC1COc2ccccc2O1 (configuration not stated) | -0.9 | 68* | 95* | -10 | 4 | -0.46
O=C(NCc1ccccc1F)C1CCCN1C(=O)NCc1ccccc1 (configuration not stated) | 0.31 | 7 | 0 | -14 | 5 | 0.053
CC12CCC(C(=O)N(c3ccccn3)c3ccccn3)(OC1=O)C2(C)C (configuration not stated) | -0.0012 | -6 | 9 | -24 | 3 | -1.4
O=C(Nc1ccc(Cl)c(Cl)c1)OCCNC(=O)c1cccc(Cl)c1 | -0.77 | 3 | 9 | · | 5 | ·
CSc1nc2ccc(NS(=O)(=O)c3ccc4c(c3)OCCO4)cc2s1 | 0.29 | 8 | 32* | 100* | -10 | -0.53
COc1cc(CCCN2C(=S)NC[C@@H]2Cc2ccccc2)cc(OC)c1OC | 3* | · | · | · | · | ·
COc1ccccc1OCc1ccc(C(=O)NC(C)(C)C)o1 | 1.6 | -3 | 7 | -7 | 3 | -0.27
O=c1oc2c(CN3CCCCC3)c(O)ccc2cc1-c1nc2ccccc2[nH]1 | · | · | · | -5 | · | -0.4
Cc1ccc2nc(/C(C#N)=C\c3ccc([N+](=O)[O-])o3)[nH]c2c1 | 0.0065 | 103* | 99* | · | 17 | ·
COc1ccc(C(=O)/C=C/c2cn(CN3CCN(C)CC3)c3ccccc23)cc1 | · | 4 | 33* | · | 0 | ·
COC(=O)c1ccccc1NC(=O)c1noc2c1CCCC2 | -1.6 | 2 | 25 | 1 | -2 | -1.2
CCOC(=O)c1cc2c(ccn2C)n1CC(=O)N1CCN(c2ccccc2OC)CC1 | 0.21 | 32* | -1 | 7 | 8 | -2.4
O=S(=O)(NCc1cn2ccccc2n1)c1cc(F)ccc1F | -0.83 | 3 | 4 | -15 | -5 | -1.3
COc1ccc(S(=O)(=O)N2CCC(C(=O)NCCc3ccc4c(c3)OCO4)CC2)cc1 | 0.89 | 1 | 39* | 9 | 4 | -0.19
CCCCC(=O)N(Cc1ccc(-c2ccccc2-c2nn[nH]n2)cc1)[C@H](C(=O)O)C(C)C | -1.1 | · | · | · | · | ·
SMILES | DAT uptake mod | PostGolgi yeast | PostGolgi ctrl | tolC growth inh | E coli WT exp | D1 allo mod
O=C(Oc1ccc(Cl)c2cccnc12)c1ccco1 | 0.13 | -5 | 12 | · | 100* | ·
CCOC(=O)c1sc(NS(=O)(=O)c2ccccc2Cl)nc1C | -0.012 | -1 | 13 | · | -12 | ·
COc1cccc(N2CCN(C(c3ccccn3)c3nnnn3C(C)(C)C)CC2)c1 (configuration not stated) | -0.82 | · | · | · | · | ·
O=C(COCC(=O)Nc1cccc(C(F)(F)F)c1)Nc1cccc(C(F)(F)F)c1 | -0.16 | 3 | 43* | · | 1 | ·
Cc1cc(C)n(CC(O)CN2c3ccccc3Sc3ccccc32)n1 (configuration not stated) | 1.2 | 0 | 43* | 41 | -20 | 0.38
O=S(=O)(c1ccc2c(c1)oc1ccccc12)N1CCOCC1 | 0.68 | -11 | 3 | 7 | -1 | 3.4
C=CCOC(=O)C1=C[C@@H](c2csc3ccccc23)[C@H](CCCO)[C@@H](OCC)O1 | 1.2 | · | · | · | · | ·
